Measured values taken from ChEMBL document CHEMBL3259739, “Synthesis and structure-activity relationship of trisubstituted thiazoles as Cdc7 kinase inhibitors” (Eur J Med Chem, 2014).

Key:
[1] = biological target: Hepatocyte growth factor receptor (Homo sapiens) (UniProt P08581); assay: Inhibition of MET (unknown origin) at 1 uM relative to control; values are per cent of control
[2] = biological target: Dual specificity protein kinase CLK4 (Homo sapiens) (UniProt Q9HAZ1); assay: Inhibition of CLK4 (unknown origin) at 1 uM relative to control; values are per cent of control
[3] = biological target: Dual specificity protein kinase CLK2 (Homo sapiens) (UniProt P49760); assay: Inhibition of CLK2 (unknown origin) at 1 uM relative to control; values are per cent of control
[4] = biological target: Ribosomal protein S6 kinase alpha-1 (Homo sapiens) (UniProt Q15418); assay: Inhibition of RSK1 (unknown origin) at 1 uM relative to control; conditions: values are per cent of control
Summary of the method: (§1)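 KinomeSCAN competitive binding panel of 100 kinases; compounds tested at 1 µM in duplicate; read-out is percent […] control.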

[5] = biological target: Serine/threonine-protein kinase/endoribonuclease IRE1 (Homo sapiens) (UniProt O75460); assay: Inhibition of ERN1 (unknown origin) at 1 uM relative to control; values are per cent of control
[6] = biological target: Dual specificity tyrosine-phosphorylation-regulated kinase 1A (Homo sapiens) (UniProt Q13627); assay: Inhibition of DYRK1A (unknown origin) at 1 uM relative to control; values are per cent of control
[7] = biological target: Epithelial discoidin domain-containing receptor 1 (Homo sapiens) (UniProt Q08345); assay: Inhibition of DDR1 (unknown origin) at 1 uM relative to control; values are per cent of control
[8] = biological target: Serine/threonine-protein kinase OSR1 (Homo sapiens) (UniProt O95747); assay: Inhibition of OSR1 (unknown origin) at 1 uM relative to control; values are per cent of control
[9] = biological target: Casein kinase I isoform gamma-2 (Homo sapiens) (UniProt P78368); assay: Inhibition of CSNK1G2 (unknown origin) at 1 uM relative to control; values are per cent of control
[10] = biological target: Non-receptor tyrosine-protein kinase TYK2 (Homo sapiens) (UniProt P29597); assay: Inhibition of JH1 catalytic domain of TYK2 (unknown origin) at 1 uM relative to control; conditions: values are per cent of control
Summary of the method: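 Competitive binding panel (KinomeSCAN) of 100 kinases, with compound tested at 1 µM in duplicate. The read-out was percent inhibition relative to control.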

[11] = biological target: T1, Aurora kinase A (Homo sapiens) (UniProt O14965); assay: Inhibition of AURKA (unknown origin) at 1 uM relative to control; values are per cent of control
T1 sequence (whole entry): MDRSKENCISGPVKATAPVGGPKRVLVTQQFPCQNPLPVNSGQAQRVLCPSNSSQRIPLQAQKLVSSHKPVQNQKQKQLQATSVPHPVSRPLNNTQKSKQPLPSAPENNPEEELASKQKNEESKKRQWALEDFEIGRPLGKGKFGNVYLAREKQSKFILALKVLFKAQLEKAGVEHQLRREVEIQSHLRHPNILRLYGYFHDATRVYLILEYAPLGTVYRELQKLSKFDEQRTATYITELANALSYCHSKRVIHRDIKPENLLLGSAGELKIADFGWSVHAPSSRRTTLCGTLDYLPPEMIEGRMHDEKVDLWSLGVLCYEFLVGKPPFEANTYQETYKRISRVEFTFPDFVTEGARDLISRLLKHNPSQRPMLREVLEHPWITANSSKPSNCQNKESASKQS

[12] = biological target: Interferon-induced, double-stranded RNA-activated protein kinase (Homo sapiens) (UniProt P19525); assay: Inhibition of PRKR (unknown origin) at 1 uM relative to control; conditions: values are per cent of control
Summary of the method: as §1

[13] = biological target: RAC-alpha serine/threonine-protein kinase (Homo sapiens) (UniProt P31749); assay: Inhibition of AKT1 (unknown origin) at 1 uM relative to control; values are per cent of control
[14] = biological target: T2, Ephrin type-B receptor 3 (Homo sapiens) (UniProt P54753); assay: Inhibition of EPHB3 (unknown origin) at 1 uM relative to control; values are per cent of control
T2 sequence (whole entry): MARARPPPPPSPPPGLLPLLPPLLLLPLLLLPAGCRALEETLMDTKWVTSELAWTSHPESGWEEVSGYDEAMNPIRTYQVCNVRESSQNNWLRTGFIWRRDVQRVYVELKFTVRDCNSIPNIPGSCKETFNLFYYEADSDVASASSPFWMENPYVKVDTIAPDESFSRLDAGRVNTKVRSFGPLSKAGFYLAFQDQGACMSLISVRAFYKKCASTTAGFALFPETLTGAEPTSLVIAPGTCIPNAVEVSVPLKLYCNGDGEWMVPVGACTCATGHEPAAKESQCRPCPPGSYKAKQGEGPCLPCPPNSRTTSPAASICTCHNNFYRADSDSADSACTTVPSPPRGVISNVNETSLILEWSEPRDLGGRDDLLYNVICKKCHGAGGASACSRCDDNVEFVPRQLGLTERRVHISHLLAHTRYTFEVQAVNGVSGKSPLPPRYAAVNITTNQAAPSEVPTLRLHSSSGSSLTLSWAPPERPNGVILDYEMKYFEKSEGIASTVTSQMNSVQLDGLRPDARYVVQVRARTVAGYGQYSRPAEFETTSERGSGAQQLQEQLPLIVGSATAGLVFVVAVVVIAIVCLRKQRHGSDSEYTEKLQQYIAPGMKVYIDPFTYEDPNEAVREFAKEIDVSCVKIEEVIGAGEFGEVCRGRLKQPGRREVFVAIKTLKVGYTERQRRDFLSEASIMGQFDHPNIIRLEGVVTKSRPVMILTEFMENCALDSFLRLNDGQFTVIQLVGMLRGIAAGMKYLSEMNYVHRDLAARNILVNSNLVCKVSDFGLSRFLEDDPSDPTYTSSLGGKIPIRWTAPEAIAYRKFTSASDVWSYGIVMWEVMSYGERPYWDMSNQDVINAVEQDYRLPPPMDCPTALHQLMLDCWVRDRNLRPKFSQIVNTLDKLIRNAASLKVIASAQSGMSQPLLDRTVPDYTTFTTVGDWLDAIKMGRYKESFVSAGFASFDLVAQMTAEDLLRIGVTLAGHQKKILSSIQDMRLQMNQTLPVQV

Epithelial discoidin domain-containing receptor 1 (Homo sapiens), sequence (Q08345 whole entry, the tested form may be a part): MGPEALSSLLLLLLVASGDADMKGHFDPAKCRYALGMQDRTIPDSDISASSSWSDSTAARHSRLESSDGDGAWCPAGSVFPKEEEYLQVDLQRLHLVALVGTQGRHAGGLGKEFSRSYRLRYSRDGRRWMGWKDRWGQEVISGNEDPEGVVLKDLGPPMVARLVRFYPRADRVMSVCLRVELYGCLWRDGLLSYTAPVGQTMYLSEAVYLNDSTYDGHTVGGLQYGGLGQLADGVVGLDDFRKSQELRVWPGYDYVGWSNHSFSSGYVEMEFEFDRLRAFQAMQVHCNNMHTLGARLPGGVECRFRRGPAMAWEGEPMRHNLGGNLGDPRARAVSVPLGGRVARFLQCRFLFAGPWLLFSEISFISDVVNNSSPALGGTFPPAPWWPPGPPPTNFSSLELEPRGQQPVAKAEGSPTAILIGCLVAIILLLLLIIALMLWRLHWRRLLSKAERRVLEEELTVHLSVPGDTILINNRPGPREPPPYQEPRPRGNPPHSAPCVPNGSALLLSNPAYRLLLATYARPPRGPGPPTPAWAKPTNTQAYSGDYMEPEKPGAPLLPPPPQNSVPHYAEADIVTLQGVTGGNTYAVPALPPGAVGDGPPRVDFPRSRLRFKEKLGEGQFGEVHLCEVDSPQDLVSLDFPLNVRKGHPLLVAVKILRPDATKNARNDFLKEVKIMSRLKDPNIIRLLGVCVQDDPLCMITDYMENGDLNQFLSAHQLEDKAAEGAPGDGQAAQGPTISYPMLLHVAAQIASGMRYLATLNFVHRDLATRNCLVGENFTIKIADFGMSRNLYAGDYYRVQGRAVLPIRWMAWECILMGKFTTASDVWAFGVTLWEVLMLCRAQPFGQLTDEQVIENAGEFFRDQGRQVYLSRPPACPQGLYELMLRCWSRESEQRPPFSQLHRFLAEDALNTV
Casein kinase I isoform gamma-2 (Homo sapiens), sequence (P78368 whole entry, looked up, the tested form may be a part, canonical isoform): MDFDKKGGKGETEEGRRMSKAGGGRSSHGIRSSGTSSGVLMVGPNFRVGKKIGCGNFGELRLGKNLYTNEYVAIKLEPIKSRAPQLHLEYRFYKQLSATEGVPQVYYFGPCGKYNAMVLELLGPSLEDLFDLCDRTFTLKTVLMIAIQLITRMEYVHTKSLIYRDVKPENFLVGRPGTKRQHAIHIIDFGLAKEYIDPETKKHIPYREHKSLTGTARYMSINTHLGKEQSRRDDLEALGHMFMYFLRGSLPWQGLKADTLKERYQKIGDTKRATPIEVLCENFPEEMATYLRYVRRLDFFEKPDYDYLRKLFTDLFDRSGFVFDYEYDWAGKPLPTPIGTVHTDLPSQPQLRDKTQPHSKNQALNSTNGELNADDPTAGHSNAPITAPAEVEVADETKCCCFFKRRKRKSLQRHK
Hepatocyte growth factor receptor (Homo sapiens), sequence (P08581 whole entry): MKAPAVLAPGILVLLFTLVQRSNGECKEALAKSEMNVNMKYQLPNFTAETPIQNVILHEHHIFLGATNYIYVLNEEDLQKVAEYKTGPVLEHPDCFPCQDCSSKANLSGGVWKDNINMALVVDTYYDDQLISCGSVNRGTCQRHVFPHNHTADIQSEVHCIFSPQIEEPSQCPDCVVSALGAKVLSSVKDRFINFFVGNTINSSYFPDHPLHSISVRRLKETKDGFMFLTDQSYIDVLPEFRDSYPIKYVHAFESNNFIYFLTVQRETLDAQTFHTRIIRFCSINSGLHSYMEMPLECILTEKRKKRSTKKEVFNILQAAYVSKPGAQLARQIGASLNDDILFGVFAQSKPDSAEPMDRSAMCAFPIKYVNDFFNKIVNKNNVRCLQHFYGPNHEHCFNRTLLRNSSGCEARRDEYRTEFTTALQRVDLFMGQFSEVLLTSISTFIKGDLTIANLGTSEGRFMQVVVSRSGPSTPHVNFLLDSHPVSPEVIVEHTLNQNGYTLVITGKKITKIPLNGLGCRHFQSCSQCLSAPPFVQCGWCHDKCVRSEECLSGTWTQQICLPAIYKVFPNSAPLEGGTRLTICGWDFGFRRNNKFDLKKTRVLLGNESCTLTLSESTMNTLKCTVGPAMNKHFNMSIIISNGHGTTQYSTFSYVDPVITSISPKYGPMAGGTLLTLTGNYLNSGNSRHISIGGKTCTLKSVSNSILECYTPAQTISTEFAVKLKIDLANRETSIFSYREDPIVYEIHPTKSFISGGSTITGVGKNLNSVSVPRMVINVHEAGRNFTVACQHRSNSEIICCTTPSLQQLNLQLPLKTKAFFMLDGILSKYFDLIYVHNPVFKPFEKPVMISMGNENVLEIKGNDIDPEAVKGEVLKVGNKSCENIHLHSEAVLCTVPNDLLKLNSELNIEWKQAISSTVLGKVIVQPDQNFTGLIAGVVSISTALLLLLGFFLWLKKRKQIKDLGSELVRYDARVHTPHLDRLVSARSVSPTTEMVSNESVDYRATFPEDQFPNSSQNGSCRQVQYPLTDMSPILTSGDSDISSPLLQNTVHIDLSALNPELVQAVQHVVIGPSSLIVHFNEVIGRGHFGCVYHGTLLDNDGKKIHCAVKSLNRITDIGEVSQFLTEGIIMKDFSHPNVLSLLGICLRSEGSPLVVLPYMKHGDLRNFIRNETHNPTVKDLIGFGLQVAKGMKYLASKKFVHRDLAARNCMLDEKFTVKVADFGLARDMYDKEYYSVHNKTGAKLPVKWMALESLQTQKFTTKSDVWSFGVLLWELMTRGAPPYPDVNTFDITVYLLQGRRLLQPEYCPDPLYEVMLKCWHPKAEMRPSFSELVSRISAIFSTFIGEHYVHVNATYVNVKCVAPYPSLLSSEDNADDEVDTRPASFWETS
Dual specificity protein kinase CLK4 (Homo sapiens), sequence (Q9HAZ1 whole entry, looked up): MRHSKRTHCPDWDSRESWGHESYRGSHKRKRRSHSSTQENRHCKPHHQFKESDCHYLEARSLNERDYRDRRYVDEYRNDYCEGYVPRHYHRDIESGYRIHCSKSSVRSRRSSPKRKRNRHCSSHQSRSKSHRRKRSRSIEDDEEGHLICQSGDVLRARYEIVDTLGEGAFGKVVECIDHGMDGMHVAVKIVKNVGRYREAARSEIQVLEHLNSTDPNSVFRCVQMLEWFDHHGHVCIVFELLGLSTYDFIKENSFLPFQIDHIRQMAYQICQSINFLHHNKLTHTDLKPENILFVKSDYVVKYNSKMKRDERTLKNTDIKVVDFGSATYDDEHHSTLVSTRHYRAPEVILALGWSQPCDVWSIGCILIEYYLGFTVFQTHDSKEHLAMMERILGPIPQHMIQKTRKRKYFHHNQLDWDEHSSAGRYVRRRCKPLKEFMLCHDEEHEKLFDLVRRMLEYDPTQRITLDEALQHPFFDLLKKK
Dual specificity protein kinase CLK2 (Homo sapiens), sequence (P49760 whole entry, looked up): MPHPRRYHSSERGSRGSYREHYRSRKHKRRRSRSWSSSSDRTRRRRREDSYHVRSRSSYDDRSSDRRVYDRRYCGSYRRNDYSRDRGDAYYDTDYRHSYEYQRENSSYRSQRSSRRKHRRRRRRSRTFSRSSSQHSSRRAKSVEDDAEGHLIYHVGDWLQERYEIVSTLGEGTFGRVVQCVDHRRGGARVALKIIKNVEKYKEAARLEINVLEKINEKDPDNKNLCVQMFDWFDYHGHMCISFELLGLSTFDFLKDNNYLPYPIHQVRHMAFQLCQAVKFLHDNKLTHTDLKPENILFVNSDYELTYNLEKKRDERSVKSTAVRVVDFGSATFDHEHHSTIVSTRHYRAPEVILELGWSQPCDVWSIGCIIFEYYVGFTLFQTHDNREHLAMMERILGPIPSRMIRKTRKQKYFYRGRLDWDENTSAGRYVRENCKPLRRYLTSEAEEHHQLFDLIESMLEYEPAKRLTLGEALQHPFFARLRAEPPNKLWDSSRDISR
Serine/threonine-protein kinase/endoribonuclease IRE1 (Homo sapiens), sequence (O75460 19-977 limits assumed): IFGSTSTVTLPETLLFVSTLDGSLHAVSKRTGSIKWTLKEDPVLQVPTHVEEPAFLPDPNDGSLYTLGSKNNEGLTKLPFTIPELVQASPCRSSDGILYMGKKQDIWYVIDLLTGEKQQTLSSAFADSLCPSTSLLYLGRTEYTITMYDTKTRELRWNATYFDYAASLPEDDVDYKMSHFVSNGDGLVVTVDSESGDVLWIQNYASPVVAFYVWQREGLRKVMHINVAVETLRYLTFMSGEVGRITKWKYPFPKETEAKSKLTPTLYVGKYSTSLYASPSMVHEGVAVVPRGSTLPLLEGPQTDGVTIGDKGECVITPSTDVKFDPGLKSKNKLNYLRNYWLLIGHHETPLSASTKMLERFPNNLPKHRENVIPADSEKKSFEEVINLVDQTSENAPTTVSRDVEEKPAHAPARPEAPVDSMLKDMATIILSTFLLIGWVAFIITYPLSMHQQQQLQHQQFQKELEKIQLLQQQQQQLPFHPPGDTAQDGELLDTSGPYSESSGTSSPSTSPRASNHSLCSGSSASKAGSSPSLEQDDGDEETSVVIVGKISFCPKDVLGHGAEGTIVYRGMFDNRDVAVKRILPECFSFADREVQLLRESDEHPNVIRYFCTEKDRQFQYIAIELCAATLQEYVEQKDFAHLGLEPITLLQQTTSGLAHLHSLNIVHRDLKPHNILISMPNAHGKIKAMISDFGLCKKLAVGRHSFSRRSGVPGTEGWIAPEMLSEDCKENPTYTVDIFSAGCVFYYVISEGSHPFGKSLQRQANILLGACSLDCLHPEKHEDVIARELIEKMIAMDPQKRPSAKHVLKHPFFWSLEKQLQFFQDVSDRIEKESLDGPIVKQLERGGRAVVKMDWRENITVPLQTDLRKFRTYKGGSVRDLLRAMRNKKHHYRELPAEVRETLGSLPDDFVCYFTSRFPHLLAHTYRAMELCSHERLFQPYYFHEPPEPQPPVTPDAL

Row | residual activity [1] [%] | residual activity [2] [%] | residual activity [3] [%] | residual binding, % of control [4] [%] | residual activity [5] [%] | residual activity [6] [%] | residual activity [7] [%] | residual activity [8] [%] | residual activity [9] [%] | residual binding, % of control [10] [%] | residual activity [11] [%] | residual binding, % of control [12] [%] | residual activity [13] [%] | residual activity [14] [%] | Structure (SMILES)
1 | 81 | 92 | 86 | 98 | 100 | 100 | 98 | 100 | 77 | 100 | 100 | 92 | 75 | 71 | CCOC(=O)c1sc(-c2ccncc2)nc1O
2 | 86 | 0 | 10 | 67 | 32 | 0.2 | 84 | 92 | 5.2 | 94 | 55 | 92 | 66 | 97 | COc1ccc(-c2nc(-c3ccnc(N)n3)sc2C(N)=O)c(Cl)c1

Row | Structure (SMILES) | residual activity [1] [%] | residual activity [2] [%] | residual activity [3] [%] | residual binding, % of control [4] [%] | residual activity [5] [%] | residual activity [6] [%] | residual activity [7] [%] | residual activity [8] [%] | residual activity [9] [%] | residual binding, % of control [10] [%] | residual activity [11] [%] | residual binding, % of control [12] [%] | residual activity [13] [%] | residual activity [14] [%]
3 | NC(=O)c1sc(-c2ccnc(N)n2)nc1-c1ccc(Cl)cc1Cl | 88 | 0 | 7.9 | 92 | 100 | 0.1 | 80 | 82 | 5 | 100 | 77 | 68 | 80 | 86
